Bioassay records (PubChem BioAssay)
This is a sample that favours compounds with a hit; in the whole collection about 2.2% have one here.
CHRM5 antagonist = blocks acetylcholine activation of human M5 receptor | P08912 | CHO-hM5 cells, Fluo-8 calcium fluorescence, ACh EC80 | inhibition, % at 3 µM | 360,000 compounds, 0.59% hits | AID 624040;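 active = inhibition above a per-plate cutoff, the mean of that plate's test compounds plus 3 SD, cut at about 27% in these data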
M5 ag = CHRM5 agonism in calcium assay. CHO-K1 hM5 cells, Fluo-8 calcium fluorescence; 0% DMSO wells, 100% maximal acetylcholine response. P08912. 360,000 compounds, 0.19% hits. activation, % at 3 µM. AID 624037;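 active = activation above the run's mean over test compounds plus 3 SD, cut at about 23% in these data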;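 also: signal is peak over basal fluorescence ratio across the kinetic read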
CHRM1 agonist = activates human CHRM1 receptor. P11229. CHO-K1 hM1, Fluo-8 calcium fluorescence, agonist mode; 0% DMSO, 100% acetylcholine EC100. activation, % at 3 µM. 360,000 compounds, 0.33% hits. AID 588814;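 active = activation above the run's mean compound activation plus 3 SD, cut at about 16% in these data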;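 also: peak over basal fluorescence ratio within a 140 s kinetic read after compound addition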
Target sequence (P11229 whole entry, looked up): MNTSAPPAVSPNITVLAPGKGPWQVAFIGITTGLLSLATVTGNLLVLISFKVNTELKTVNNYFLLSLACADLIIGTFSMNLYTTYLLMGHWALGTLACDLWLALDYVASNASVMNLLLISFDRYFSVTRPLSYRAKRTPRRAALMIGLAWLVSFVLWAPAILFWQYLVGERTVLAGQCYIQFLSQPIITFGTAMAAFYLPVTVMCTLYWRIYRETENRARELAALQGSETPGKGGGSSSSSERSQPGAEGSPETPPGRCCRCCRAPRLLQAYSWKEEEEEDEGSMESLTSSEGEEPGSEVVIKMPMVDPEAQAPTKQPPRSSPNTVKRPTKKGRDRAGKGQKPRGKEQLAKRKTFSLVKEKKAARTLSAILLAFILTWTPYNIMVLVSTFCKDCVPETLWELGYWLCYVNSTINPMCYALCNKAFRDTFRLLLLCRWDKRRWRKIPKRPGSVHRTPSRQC
M1 antag = antagonists of human M1 muscarinic receptor; P11229; CHO-K1 hM1, Fluo-8 calcium fluorescence, ACh EC80 antagonist; inhibition, % at 3 µM; 360,000 compounds, 1.3% hits; AID 588852;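 active = percent inhibition above its own plate's cutoff, namely the mean of that plate's compound wells plus 3 SD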;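 also: peak over basal fluorescence ratio during 140 s after agonist addition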
CHRM5 PAM = CHRM5 positive allosteric modulation; P08912; activation, % at 3 µM; CHO-K1 hM5, Fluo-8 calcium, ACh EC20 PAM; 0% = ACh EC20, 100% = ACh EC100; 360,000 compounds, 0.3% hits;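 active = activation above the run cutoff, the mean activation of all test compounds plus 3 SD, cut at about 18% in these data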
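Replicates: One well per compound, no replicates | System: Human M5 receptor in CHO-K1 cells | Benchmarks: Low control EC20 acetylcholine (0%), high control EC100 acetylcholine (100%) | Probe or stimulus: Acetylcholine, EC20 level | Times: Fluo-8 loading 80 min at 37 °C plus 30 min room temperature | Signal: Intracellular calcium via Fluo-8 fluorescence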
M1 PAM = positive allosteric modulators of human M1 muscarinic receptor. activation, % at 3 µM. 360,000 compounds, 0.088% hits. CHO-K1 hM1, Fluo-8 calcium fluorescence, ACh EC20; 0% = ACh EC20, 100% = maximal ACh. AID 588819. P11229; in the data active = activation above about 19%, passing the limit was not always enough
Hits are given with their value; n = inactive.

SMILES	CHRM5 antagonist	M5 ag	CHRM1 agonist	M1 antag	CHRM5 PAM	M1 PAM
N#C/C(=C/c1ccc(-c2ccc(S(N)(=O)=O)cc2)o1)c1nc2ccccc2s1	48	32	54	60	n	n
CCN(CC)c1ccc(/C=C/C(=O)C2C(=O)C=C(C)OC2=O)cc1 (configuration not stated)	42	184	134	56	n	n
CCN(CC)c1ccc(S(=O)(=O)N2CCOCC2)cc1NC(=O)COC(=O)/C=C/c1ccccc1	n	n	n	32	n	n
CCN(CC)c1ccc(S(=O)(=O)N2CCOCC2)cc1NC(=O)COC(=O)/C=C/c1ccc(O)c(OC)c1	n	n	n	n	n	n
CN1CCCC(C#CC(O)(c2ccccc2)c2ccccc2)C1 (configuration not stated)	98	n	n	99	n	n
CC1=C(C)/C(=N\OS(=O)(=O)c2ccccc2)C=CC1=O	30	n	n	21	n	n
CCN(CC)CCNC(=O)c1ccc(NC(=O)c2cccc(S(=O)(=O)N3CCCCCC3)c2)cc1	79.5	n	n	101.3	n	n
COc1ccc(S(=O)(=O)NCc2cccnc2)cc1C(=O)Nc1ccccc1	n	n	n	n	n	n
CN(CC(=O)Nc1ccc(Cl)c(C(F)(F)F)c1)C(=O)Cc1n[nH]c(=O)c2ccccc12	n	n	n	n	n	n
CC(=O)c1ccc(NC(=O)c2ccc(C)c(Br)c2)cc1	n	n	n	n	n	n
CCOC(=O)N1CCC(NCCNC(=O)c2ccccc2Cl)CC1	n	n	43	38	n	n
COc1ccc(C(C)NC(=S)NCc2ccc(F)cc2)cc1OC (configuration not stated)	n	n	n	n	n	n
CC(=O)NC1CCCc2c1cnn2-c1ccc(C(C)(C)C)cc1 (configuration not stated)	n	n	n	n	n	n
O=C(N[C@@H](Cc1ccccc1)C(=O)N1CCC2(CC1)NCCc1[nH]cnc12)c1cccc(Br)c1	n	n	n	38.6	n	n
CCOc1ccc(-c2c(C(=O)N/N=C(\C)c3cccnc3)nnn2-c2nonc2N)cc1	n	n	n	n	20	n
COc1ccc(-c2nn(-c3ccccc3)cc2CNC(=O)c2cccc([N+](=O)[O-])c2)cc1	n	n	n	n	n	n
CCS(=O)(=O)c1ccc(O)c(NC(=O)CC2(CC(=O)O)CCCC2)c1	n	n	n	n	19.2	n
CCCNC(=O)[C@@H]1CCCN1C(=O)C1CCN(S(=O)(=O)c2ccc(C)cc2)CC1	n	n	n	n	n	n
Cc1c(N=Cc2c(O)n(C)c(=O)c3ccccc23)c(=O)n(-c2ccccc2)n1C	n	n	n	n	n	n
Cc1c(C(c2ccccc2O)c2c(C)n(C)n(-c3ccccc3)c2=O)c(=O)n(-c2ccccc2)n1C	n	n	n	n	n	n
CCOC(=O)c1[nH]c2ccccc2c1CCCN1C(=O)c2ccccc2C1=O	n	n	n	89.0	n	n
COC(=O)c1ccc(CO/N=C(\NC(C)=O)c2nonc2NC(C)=O)cc1	n	n	17.0	n	n	n
O=C(OCc1cc(=O)n2c(n1)sc1ccccc12)c1ccc2c(=O)n3c(nc2c1)CCC3	n	n	n	n	n	n
COc1ccc(NC(=O)C(C)N2C(=O)c3ccccc3C2=O)c(OC)c1 (configuration not stated)	n	n	n	n	18	n
CCn1c(C)nc2cc(C(=O)NNC(=O)c3ccc(C)cc3)ccc21	n	n	n	n	n	n
SMILES	CHRM5 antagonist	M5 ag	CHRM1 agonist	M1 antag	CHRM5 PAM	M1 PAM
O=C(COC(=O)c1cccc(-n2cnnn2)c1)c1ccc(F)c(F)c1	n	n	n	n	n	n
COc1ccc(-c2csc(/C=C/c3ccc4c(c3)OCO4)n2)cc1OC	n	n	n	n	n	n
C/C(=N\NC(=O)c1nn(C)c(C)c1Br)c1cccc(NC(=O)c2ccoc2C)c1	n	n	n	n	22	n
COc1cc(NC(=O)[C@@H](NC(=O)c2ccco2)C(C)C)c(OC)cc1NC(=O)c1ccccc1	n	n	n	n	n	n
O=C(O)C1CCC(=O)N(C2CCCCC2)C1c1ccccc1Cl (configuration not stated)	n	n	n	n	18.6	n
CCC1(c2ccc(F)cc2)NC(=O)N(CC(=O)Nc2ccccc2C)C1=O (configuration not stated)	n	n	n	n	n	n
COC(=O)c1nnn(-c2cc(Cl)cc(Cl)c2)c1C(=O)OC	n	n	n	n	n	n
COc1ccccc1C(=O)NCC(=O)N1CCN(C/C=C/c2ccccc2)CC1	n	n	22	n	n	n
CC(=NNC(=O)c1ccncc1)c1ccc2ccccc2c1O	n	194	70	n	n	n
N#Cc1ccccc1Sc1ccccc1C(=O)NCC(c1ccco1)N1CCCCC1 (configuration not stated)	n	n	n	30	n	n
Cc1nc(CN2CCCCC2)c(O)c(=O)[nH]1	n	n	n	n	n	n
COCCN1Cc2cccc(C(=O)Nc3c(C)cc(C)cc3C)c2C1=O	n	n	n	n	37.4	n
COc1cc(C)ccc1S(=O)(=O)N1CCN(C23CC4CC(CC(C4)C2)C3)CC1	n	n	n	98.4	n	n
O=C(C1CC1)N1CCc2[nH]c3ccccc3c2C1	n	n	n	n	n	n
CN(C)c1ccc(-c2csc(C(O)c3ccc(F)c(F)c3)n2)cc1 (configuration not stated)	37	50	42	42	n	n
CC1(C)CC(NC(=S)NC(=O)c2cc(Br)ccc2Cl)CC(C)(C)N1	n	n	21.9	n	n	n
CN1CCN(C2=Cc3ccccc3Sc3cc(F)c(F)cc32)CC1	n	n	n	69.8	n	n
Cc1ccc(S(=O)(=O)Nc2ccc(S(=O)(=O)Nc3nccs3)cc2)c([N+](=O)[O-])c1	n	n	n	n	n	n
O=C(c1[nH]c(C(F)(F)F)nc1-c1ccccc1)N1CCN(c2c(Cl)cncc2Cl)CC1	n	35.8	17.1	n	n	n
CC(=O)NCCC(=O)N1CCCC(N(C)CCc2ccccc2)C1 (configuration not stated)	n	n	n	45	n	n
COc1ccccc1-c1cc(SC)c(C#N)c(=O)o1	n	n	n	n	n	n
